In the library only some 2.3% were active in any assay of this set; here they are far more common.
TAAR1 antag: antagonists of human TAAR1; AID 624466; Q96RJ0; CHO RD-HGA16 TAAR1, Fluo-8 calcium fluorescence, antagonist; 360,000 tested, 1.5% active; inhibition, % at 3 µM;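 active = inhibition above a per-plate cutoff, the mean inhibition of test compounds on that plate plus 3 SD, cut at about 49% in these data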;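 note: 0% = DMSO plus EC80 beta-PEA response and 100% = DMSO alone without agonist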
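Material: RD-HGA16 CHO cells with stable hTAAR1 and Gα16; Dosing: single nominal final test compound concentration of 3 µM; Schedule: seeding 17-24 h prior, 75-min 37 °C, 30-min RT dye loading; Detection: kinetic Fluo-8 calcium fluorescence measurement; Measure: % inhibition from peak post-agonist over basal fluorescence ratio; Benchmarks: vehicle and agonist controls.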
OXTR potentiate: potentiates the human oxytocin receptor response | P30559 | CHO-OTR cells, Fluo-8 calcium fluorescence, potentiator mode; 0% = oxytocin EC15, 100% = EC100 | activation, % at 3 µM | 320,000 tested, 0.061% active;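 active = activation above that plate's cutoff, the mean activation of tested compounds plus 3 SD, cut at about 6.6% in these data, passing the limit was not always enough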;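 note: 100% uses oxytocin at 75 nM as the full agonist control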
Target sequence (P30559 whole entry, looked up): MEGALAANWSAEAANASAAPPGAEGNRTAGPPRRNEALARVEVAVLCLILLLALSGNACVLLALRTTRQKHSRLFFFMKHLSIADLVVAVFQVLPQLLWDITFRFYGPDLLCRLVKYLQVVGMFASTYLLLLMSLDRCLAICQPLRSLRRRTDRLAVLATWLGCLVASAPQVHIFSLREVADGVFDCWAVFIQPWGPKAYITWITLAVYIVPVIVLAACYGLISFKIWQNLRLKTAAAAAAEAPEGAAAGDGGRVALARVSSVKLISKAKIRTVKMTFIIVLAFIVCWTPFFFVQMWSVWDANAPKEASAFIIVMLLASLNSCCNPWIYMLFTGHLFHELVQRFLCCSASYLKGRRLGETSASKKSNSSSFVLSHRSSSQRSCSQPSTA
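test system = CHO-OTR cells, human receptor | compound = single-point 3.0 µM | schedule = 6 min compound pre-incubation at room temperature, 100 s kinetic read | signal = Fluo-8 no-wash calcium dye fluorescence, excitation 470-495 nm, emission 515-575 nm | repeats = single well per compound, singlicate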
OXTR ag: agonists of human oxytocin receptor; P30559; CHO-OTR cells, Fluo-8 calcium fluorescence; normalized: DMSO 0%, oxytocin 100%; activation, % at 3 µM; 320,000 tested, 0.32% active; AID 2435;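 active = activation above the mean of all tested compounds plus 3 SD, cutoff set per screening run, cut at about 20% in these data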;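 note: peak over basal fluorescence ratio from a 100 s FLIPR kinetic read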
V1aR counter: V1a receptor agonism, counter-screen for OXTR agonists; P37288; CHO-V1R cells, Fluo-8 calcium fluorescence, agonist mode; 0% DMSO, 100% 3 nM vasopressin; activation, % at 3 µM; 320,000 tested, 0.25% active; AID 2797;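 active = activation above the mean activation of all tested compounds plus 3 SD, per screening run, cut at about 20% in these data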;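 note: signal is peak over basal fluorescence ratio across a 100 second FLIPR read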
TAAR1 ag: human TAAR1 agonism. CHO RD-HGA16 TAAR1, Fluo-8 calcium fluorescence; vehicle wells 0%, saturating PEA agonist 100%. activation, % at 3 µM. 360,000 tested, 0.99% active;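 active = activation above the mean activation of all test compounds in the run plus 3 SD, cut at about 38% in these data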
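Benchmarks: low control DMSO, high control PEA (EC100); System: CHO RD-HGA16 cells carrying human TAAR1 plus Gα16; Detection: Fluo-8 fluorescence, 5 s baseline then 140 s kinetic read; Schedule: 17-24 h plating, Fluo-8 75 min 37 °C, 30 min RT; Read-out basis: % activation from peak over basal fluorescence ratio, DMSO-to-PEA scaled.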
nonsel antag count: nonselective antagonist in TAAR1 antagonist counter-screen | shares compounds with TAAR1 antag | counterscreen cell line, calcium fluorescence, antagonist mode | inhibition, % at 3 µM | 2,400 tested, 77% active | AID 651780; in the data active = inhibition above about 22%;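 note: CHO-Ga16 host cells stimulated with ATP at an EC80 level; 0% = agonist EC80 plus vehicle and 100% = vehicle without agonist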
TAAR1 ant conf: human TAAR1 antagonism, confirmed | 2,400 tested, 40% active | shares compounds with TAAR1 antag | TAAR1-expressing cells, fluorescence antagonist read-out | inhibition, % at 3 µM; in the data active = inhibition above about 49%;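 note: CHO-Ga16 host cells challenged with agonist PEA near its EC80; 0% = agonist at EC80 plus vehicle and 100% = vehicle with no agonist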
Ga16 nonsel ag: nonselective Ga16 agonist in TAAR1 antagonist counter-screen | shares compounds with TAAR1 antag | 2,400 tested, 18% active | activation, % at 3 µM | Ga16-expressing cells, calcium fluorescence, agonist counterscreen; in the data active = activation above about 12%;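 note: 0% = vehicle wells and 100% = saturating stimulus response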
TAAR1 ag count: activates human TAAR1 in antagonist counter-screen | shares compounds with TAAR1 antag | hTAAR1 cell line, fluorescence activation, agonist mode | activation, % at 3 µM | 2,400 tested, 2% active; in the data active = activation above about 37%;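 note: CHO cells stably expressing TAAR1 with calcium dye readout; 0% = DMSO vehicle and 100% = full agonist response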
* = called active by the depositor.

Screening COc1cccc(NC(=O)Nc2ccc(C(C)(C)C)cc2)c1 returned TAAR1 antag 87*, TAAR1 ag 13, nonsel antag count 51*, TAAR1 ant conf 76*, Ga16 nonsel ag 14* and TAAR1 ag count 13.
Screening COc1cccc(NC(=O)COc2cc(O)c3c(c2)OC(C)(C)CC3=O)c1 returned TAAR1 antag 60*, OXTR potentiate -8, OXTR ag 5, V1aR counter 4, TAAR1 ag 9, nonsel antag count 27*, TAAR1 ant conf 45, Ga16 nonsel ag 9 and TAAR1 ag count 7.
O=C(NC1CCCc2ccccc21)C1CCC(CNS(=O)(=O)c2cccc3nsnc23)CC1 (stereo not given) was read as TAAR1 antag 57*, OXTR potentiate -6, OXTR ag 2, V1aR counter 1, TAAR1 ag 8, nonsel antag count 15, TAAR1 ant conf 42, Ga16 nonsel ag 6 and TAAR1 ag count 19.
For C#CCOCCOCCOCCNc1nc(N2CCN(C(=O)[C@H](CCCCN)n3cc(C(N)CC(C)C)nn3)CC2)nc(N2CCN(C(=O)[C@H](CCC(=O)O)n3cc(C(N)[C@H](C)CC)nn3)CC2)n1 (stereo not given in full) the results were OXTR potentiate 1, OXTR ag 0 and V1aR counter 1.
For CCOC(=O)c1sc(NC(=O)C(CC)OC(=O)C(CC(C)C)NC(=O)c2ccccc2)nc1C (stereo not given) the results were TAAR1 antag 65*, OXTR potentiate -11, OXTR ag 0, V1aR counter 1, TAAR1 ag 11, nonsel antag count 39*, TAAR1 ant conf 57*, Ga16 nonsel ag 7 and TAAR1 ag count 4.
For O=C(NNC(=O)C1CC1c1ccccc1)c1ccccc1[N+](=O)[O-] (stereo not given) the results were TAAR1 antag 1, OXTR potentiate 8, OXTR ag 2, V1aR counter 0 and TAAR1 ag 11.
Screening COc1ccc(OC)c(-c2cc(C(=O)Nc3ccccc3C(N)=O)c3ccccc3n2)c1 returned TAAR1 antag 76*, OXTR potentiate -5, OXTR ag 0, V1aR counter 2, TAAR1 ag 21, nonsel antag count 34*, TAAR1 ant conf 54*, Ga16 nonsel ag 11 and TAAR1 ag count 9.
`CCNC(=O)c1cc2c(c(-c3cccc(-c4ccccc4F)c3)n1)[C@H](CCO)N(C(=O)CC)C2` gave TAAR1 antag -12 and TAAR1 ag 2.
Screening COc1ccc(NC(C)=O)cc1NS(=O)(=O)c1ccc2c(c1)OCCO2 returned TAAR1 antag 8, OXTR potentiate -1, OXTR ag 2, V1aR counter 0 and TAAR1 ag 1.
`Cc1ccc(-c2cc(C(=O)N3CCN(c4ccc(F)cc4)CC3)c3ccccc3n2)o1` gave TAAR1 antag 46, OXTR potentiate -3, OXTR ag -2, V1aR counter -1 and TAAR1 ag 19.
Screening CCOC(=O)C1=CN(Cc2cccc(-c3ccc(Cl)nc3)c2)S(=O)(=O)N(C)C1C (stereo not given) returned TAAR1 antag 63*, TAAR1 ag 5, nonsel antag count 11, TAAR1 ant conf 22, Ga16 nonsel ag 2 and TAAR1 ag count 4.
`CC(C)(C)c1ccc(C(=O)NN2CCOCC2)cc1` gave TAAR1 antag -12, OXTR potentiate -6, OXTR ag -1, V1aR counter 6 and TAAR1 ag 1.
CN(C)CCCN(C(=O)/C=C/c1cccs1)c1nc2ccc(F)cc2s1 was read as TAAR1 antag -10, OXTR potentiate -5, OXTR ag 12, V1aR counter 8 and TAAR1 ag 14.
Screening O=C(CSc1nnc(-c2ccc(Cl)cc2)n1-c1ccc(Cl)cc1)N/N=C/c1ccco1 returned TAAR1 antag 78*, OXTR potentiate -7, OXTR ag 0, V1aR counter 1, TAAR1 ag 13, nonsel antag count 27*, TAAR1 ant conf 54*, Ga16 nonsel ag 8 and TAAR1 ag count 6.
Cc1ccc(C(=O)Nc2cccc(C(=O)N/N=C/c3ccc(F)cc3)c2)cc1 was read as TAAR1 antag 63*, OXTR potentiate -13, OXTR ag 4, V1aR counter 10, TAAR1 ag 11, nonsel antag count 37*, TAAR1 ant conf 53*, Ga16 nonsel ag 10 and TAAR1 ag count 11.
CCOC(=O)C1(Cc2ccccc2C)CCCN(C(=O)c2ccc3nccnc3c2)C1 (stereo not given) was read as TAAR1 antag 67*, OXTR potentiate -11, OXTR ag 2, V1aR counter 2, TAAR1 ag 15, nonsel antag count 24*, TAAR1 ant conf 49*, Ga16 nonsel ag 8 and TAAR1 ag count 13.
Screening CCN1C(=O)C(CC(=O)Nc2ccc(OC)cc2)N(CCc2ccccc2F)C1=S (stereo not given) returned TAAR1 antag 75*, OXTR potentiate -14, OXTR ag 1, V1aR counter 2, TAAR1 ag 20, nonsel antag count 31*, TAAR1 ant conf 41, Ga16 nonsel ag 8 and TAAR1 ag count 9.
Screening Cc1ccc(Cc2c(C)nc3nc(SCC(=O)NCCCN4CCCC4)nn3c2C)cc1 returned TAAR1 antag -1, OXTR potentiate -8, OXTR ag -1, V1aR counter -1 and TAAR1 ag 2.
C[C@H]1CN([C@@H](C)CO)C(=O)CCCn2nncc2CO[C@H]1CN(C)S(=O)(=O)c1ccc(-n2cccn2)cc1 was read as TAAR1 antag -6 and TAAR1 ag 4.
For COc1ccc(NC(=O)c2cc(-c3ccc(C)o3)nc3ccccc23)c(OC)c1 the results were TAAR1 antag 75*, OXTR potentiate -3, OXTR ag -3, V1aR counter -1, TAAR1 ag 7, nonsel antag count 33*, TAAR1 ant conf 46, Ga16 nonsel ag 9 and TAAR1 ag count 6.

Bioassay records (PubChem)
